Where a name gives a salt, the structure may show the parent alone.
Tests used:
Bacillus subtilis [1] = experiment: Antibacterial activity against Bacillus subtilis by disk diffusion method at 25 ug/disk; assay type: functional; conditions: read-out: IZ
How it was run: (§1)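 Bacteria kept on LB agar, grown in LB broth, spun 10,000 rpm 5 min, pellet taken up in double-distilled water, density set by hemocytometer to about 10^4 CFU/mL for plate inoculation. Paper disks carried 25 µg test compound or 10 µg streptomycin/tetracycline reference; DMSO-only disks as negative control. Plates held at 4 °C ≥2 h, then 28 °C; inhibition zone diameter (mm) read at 24 h; mean of three determinations.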

Aspergillus niger [2] = experiment: Antifungal activity against Aspergillus niger by disk diffusion method at 25 ug/disk; assay type: functional; conditions: read-out: IZ
How it was run: (§2)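 Fungi kept on potato dextrose agar at 28 °C; conidia scraped from 5–15 day PDA cultures into distilled water, filtered through sterile cotton, resuspended, adjusted by hemocytometer to about 10^6 CFU/mL. Paper disks bore 25 µg compound, 10 µg nystatin reference, or DMSO alone. Plates at 4 °C ≥2 h, then 28 °C; zone diameter (mm) read at 48 h; mean of three determinations.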

Fusarium verticillioides [3] = experiment: Antifungal activity against Fusarium moniliforme by disk diffusion method at 25 ug/disk; assay type: functional; conditions: read-out: IZ; how it was run: as §2
Xanthomonas campestris [4] = experiment: Antibacterial activity against Xanthomonas campestris pvs by disk diffusion method at 25 ug/disk; assay type: functional; conditions: read-out: IZ; how it was run: as §1
Fusarium oxysporum [5] = experiment: Antifungal activity against Fusarium oxysporum by disk diffusion method at 25 ug/disk; assay type: functional; conditions: read-out: IZ; how it was run: as §2
Trichoderma [6] = experiment: Antifungal activity against Trichoderma species by disk diffusion method at 25 ug/disk; assay type: functional; conditions: read-out: IZ; how it was run: as §2
Pseudomonas fluorescens [7] = experiment: Antibacterial activity against Pseudomonas fluorescens by disk diffusion method at 25 ug/disk; assay type: functional; conditions: read-out: IZ; how it was run: as §1
Xanthomonas oryzae [8] = experiment: Antibacterial activity against Xanthomonas oryzae by disk diffusion method at 25 ug/disk; assay type: functional; conditions: read-out: IZ
Aspergillus flavus [9] = experiment: Antifungal activity against Aspergillus flavus by disk diffusion method at 25 ug/disk; assay type: functional; conditions: read-out: IZ; how it was run: as §2
Escherichia coli [10] = experiment: Antibacterial activity against Escherichia coli by disk diffusion method at 25 ug/disk; assay type: functional; conditions: read-out: IZ; how it was run: as §1
Escherichia coli [11] = experiment: Antibacterial activity against Escherichia coli by disk diffusion method at 10 ug/disk; assay type: functional; conditions: read-out: IZ; how it was run: as §1
Bacillus subtilis [12] = experiment: Antibacterial activity against Bacillus subtilis by disk diffusion method at 10 ug/disk; assay type: functional; conditions: read-out: IZ
Pseudomonas fluorescens [13] = experiment: Antibacterial activity against Pseudomonas fluorescens by disk diffusion method at 10 ug/disk; assay type: functional; conditions: read-out: IZ
Aspergillus flavus [14] = experiment: Antifungal activity against Aspergillus flavus by disk diffusion method at 10 ug/disk; assay type: functional, organism-based
How it was run: (§3)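 Fungi kept on potato dextrose agar at 28 °C. Conidia scraped from 5–15 day PDA cultures into water, cotton-filtered, and adjusted by hemocytometer to ~10^6 CFU/mL. Disks carried 10 µg; DMSO-only disks as negative control. Plates held at 4 °C ≥2 h, then 28 °C; inhibition zone diameter (mm) read after 48 h. Mean of three determinations.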

Trichoderma [15] = experiment: Antifungal activity against Trichoderma species by disk diffusion method at 10 ug/disk; assay type: functional, organism-based; how it was run: as §3
Fusarium verticillioides [16] = experiment: Antifungal activity against Fusarium moniliforme by disk diffusion method at 10 ug/disk; assay type: functional, organism-based; how it was run: as §3
Aspergillus niger [17] = experiment: Antifungal activity against Aspergillus niger by disk diffusion method at 10 ug/disk; assay type: functional, organism-based; how it was run: as §3
Fusarium oxysporum [18] = experiment: Antifungal activity against Fusarium oxysporum by disk diffusion method at 10 ug/disk; assay type: functional, organism-based; how it was run: as §3
Xanthomonas campestris [19] = experiment: Antibacterial activity against Xanthomonas campestris pvs by disk diffusion method at 10 ug/disk; assay type: functional; conditions: read-out: IZ
Xanthomonas oryzae [20] = experiment: Antibacterial activity against Xanthomonas oryzae by disk diffusion method at 10 ug/disk; assay type: functional; conditions: read-out: IZ

Compound	zone of inhibition at 25 µg/disc (Bacillus subtilis [1]) [mm]	zone of inhibition at 25 µg/disc (Aspergillus niger [2]) [mm]	zone of inhibition at 25 µg/disc (Fusarium verticillioides [3]) [mm]	zone of inhibition at 25 µg/disc (Xanthomonas campestris [4]) [mm]	zone of inhibition at 25 µg/disc (Fusarium oxysporum [5]) [mm]	zone of inhibition at 25 µg/disc (Trichoderma [6]) [mm]	zone of inhibition at 25 µg/disc (Pseudomonas fluorescens [7]) [mm]	zone of inhibition at 25 µg/disc (Xanthomonas oryzae [8]) [mm]	zone of inhibition at 25 µg/disc (Aspergillus flavus [9]) [mm]	zone of inhibition at 25 µg/disc (Escherichia coli [10]) [mm]	zone of inhibition at 10 µg/disc (Escherichia coli [11]) [mm]	zone of inhibition at 10 µg/disc (Bacillus subtilis [12]) [mm]	zone of inhibition at 10 µg/disc (Pseudomonas fluorescens [13]) [mm]	inhibition zone (IZ) (Aspergillus flavus [14]) [mm]	inhibition zone (IZ) (Trichoderma [15]) [mm]	inhibition zone (IZ) (Fusarium verticillioides [16]) [mm]	inhibition zone (IZ) (Aspergillus niger [17]) [mm]	inhibition zone (IZ) (Fusarium oxysporum [18]) [mm]	zone of inhibition at 10 µg/disc (Xanthomonas campestris [19]) [mm]	zone of inhibition at 10 µg/disc (Xanthomonas oryzae [20]) [mm]
O=C(Cn1nnc2ccccc21)c1ccc(Cl)cc1	6	4	3	4	6	2	3	2	5	5										
N#Cc1ccccc1-c1ccc(Cn2nnc3ccccc32)cc1	16	14	17	16	20	18	21	15	17	18										
CN[C@@H]1[C@H](O[C@H]2[C@H](O[C@H]3[C@H](O)[C@@H](O)[C@H](N=C(N)N)[C@@H](O)[C@@H]3N=C(N)N)O[C@@H](C)[C@]2(O)C=O)O[C@@H](CO)[C@H](O)[C@H]1O [STREPTOMYCIN SULFATE]											14	12	18							
CCCCn1nnc2ccccc21	13	8	12	12	14	15	19	12	11	14										
O=[N+]([O-])c1ccc(Cn2nnc3ccccc32)cc1	6	5	8	4	9	11	8		7	7										
COc1cc(Br)c(Cn2nnc3ccccc32)cc1OC	12	9	13	12	14	16	18		10	15										
NYSTATIN														10	16	12	8	14		
CCCn1nnc2ccccc21	6	5	4	3	6	1	1	2	4	4										
CN(C)[C@@H]1C(O)=C(C(N)=O)C(=O)[C@@]2(O)C(O)=C3C(=O)c4c(O)cccc4[C@@](C)(O)[C@H]3C[C@@H]12 [TETRACYCLINE]																			12	11
Cc1cc2c(cc1Cn1nnc3ccccc31)OCO2	18	16	18	18	22	20	22	19	19	20										

Source: ChEMBL document CHEMBL1138110, “Microwave-assisted synthesis of N-alkylated benzotriazole derivatives: antimicrobial studies” (2006)
